In one assay the target is T1, Liver carboxylesterase (Sus scrofa, UniProt Q29550).
T1 sequence (Q29550 whole entry): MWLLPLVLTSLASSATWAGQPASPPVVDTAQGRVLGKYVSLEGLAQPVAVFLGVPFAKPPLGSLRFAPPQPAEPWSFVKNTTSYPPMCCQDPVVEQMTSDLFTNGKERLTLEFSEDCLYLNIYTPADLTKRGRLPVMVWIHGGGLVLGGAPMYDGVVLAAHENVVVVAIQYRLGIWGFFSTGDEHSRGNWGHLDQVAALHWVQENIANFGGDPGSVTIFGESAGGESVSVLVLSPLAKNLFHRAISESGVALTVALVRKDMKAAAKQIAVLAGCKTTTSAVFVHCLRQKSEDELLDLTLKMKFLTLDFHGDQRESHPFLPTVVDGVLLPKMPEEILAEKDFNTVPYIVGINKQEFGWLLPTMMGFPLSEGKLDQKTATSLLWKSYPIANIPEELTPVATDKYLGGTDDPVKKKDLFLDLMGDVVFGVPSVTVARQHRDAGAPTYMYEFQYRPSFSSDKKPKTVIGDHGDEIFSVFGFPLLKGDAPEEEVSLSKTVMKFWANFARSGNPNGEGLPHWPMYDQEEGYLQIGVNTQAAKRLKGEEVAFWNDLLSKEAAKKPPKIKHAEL
Briefly: In vitro inhibition of porcine carboxylesterase.

In a further assay the target is T2, Acylcarnitine hydrolase (Mus musculus, UniProt Q91WG0).
T2 sequence (Q91WG0 whole entry): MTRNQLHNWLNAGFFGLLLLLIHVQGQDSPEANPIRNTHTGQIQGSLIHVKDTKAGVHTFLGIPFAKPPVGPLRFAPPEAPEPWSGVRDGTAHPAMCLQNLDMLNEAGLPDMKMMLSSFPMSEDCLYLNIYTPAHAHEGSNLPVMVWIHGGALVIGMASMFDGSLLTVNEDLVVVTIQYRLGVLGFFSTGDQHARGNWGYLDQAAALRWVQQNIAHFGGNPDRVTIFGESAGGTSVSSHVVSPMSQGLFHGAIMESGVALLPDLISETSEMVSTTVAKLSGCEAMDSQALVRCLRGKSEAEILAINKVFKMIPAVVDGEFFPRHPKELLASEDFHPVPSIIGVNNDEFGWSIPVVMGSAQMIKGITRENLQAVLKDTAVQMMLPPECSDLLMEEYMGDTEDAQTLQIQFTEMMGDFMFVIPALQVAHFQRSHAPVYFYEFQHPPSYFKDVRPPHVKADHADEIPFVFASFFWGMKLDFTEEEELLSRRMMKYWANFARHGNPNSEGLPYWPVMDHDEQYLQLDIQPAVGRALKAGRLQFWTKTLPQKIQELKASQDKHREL
The assay is described as follows: Inhibition of carboxylesterase in murine liver microsomes. On the set-up: species or system Microsome. The essentials: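 Liver microsomes from male Swiss-Webster mice (differential centrifugation, 100000g pellets), solubilized in 1% n-octyl-β-D-glucopyranoside, then dialyzed 48 h at 4 °C to remove it; 0.88 μg protein per well. Assay in 0.1 M sodium phosphate pH 7.4 at 30 °C: 5 min inhibitor preincubation (ethanol ≤1%), 0.5 mM p-nitrophenyl acetate, 405 nm.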
In general terms: Microsomes from liver hold many membrane-bound enzymes, among them those of drug oxidation.

Another assay deals with T3, Cocaine esterase (Homo sapiens, UniProt O00748).
T3 sequence (O00748 whole entry): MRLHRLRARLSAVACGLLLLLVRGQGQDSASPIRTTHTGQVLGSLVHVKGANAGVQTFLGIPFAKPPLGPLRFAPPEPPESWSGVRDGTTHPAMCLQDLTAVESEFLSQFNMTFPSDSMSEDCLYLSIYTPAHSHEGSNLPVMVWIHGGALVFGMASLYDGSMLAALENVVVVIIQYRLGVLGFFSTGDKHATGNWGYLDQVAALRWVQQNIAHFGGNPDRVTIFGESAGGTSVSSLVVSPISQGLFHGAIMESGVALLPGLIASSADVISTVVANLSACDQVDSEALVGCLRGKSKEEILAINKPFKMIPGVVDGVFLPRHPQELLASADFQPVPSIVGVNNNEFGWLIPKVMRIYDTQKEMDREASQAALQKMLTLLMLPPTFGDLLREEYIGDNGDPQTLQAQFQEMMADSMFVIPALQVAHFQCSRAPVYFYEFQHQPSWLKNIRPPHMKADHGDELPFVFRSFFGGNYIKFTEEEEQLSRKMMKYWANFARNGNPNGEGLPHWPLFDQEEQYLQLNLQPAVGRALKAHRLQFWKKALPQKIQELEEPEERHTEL
The assay is described as follows: In vitro inhibition of carboxylesterase in human liver microsomes. Also noted: species or system Microsome.

The structures appear in SMILES notation.

A word on the IC50: it is the point on the concentration scale where inhibition reaches its midpoint. A lower IC50 goes with inhibition by little substance. Regarding `CCCCCC/C=C/C(=O)C(F)(F)F`, the half-maximal inhibitory concentration (IC50) on Liver carboxylesterase is 6460 µM; against Acylcarnitine hydrolase, 14800 µM.
The corresponding values for `CCCCCC[Se]CC(C)=O` are 155 µM and 302 µM.
`CCCCCC[Se](=O)CC(C)=O` (stereo not given): the concentration for half-maximal inhibition (IC50) against Liver carboxylesterase was 9.33 µM; against Acylcarnitine hydrolase, 15.8 µM. Further, the “-Log IC50” value on Cocaine esterase is recorded as 5.69.
For `CCCCCC[Se](=O)(=O)CC(C)=O`, the IC50 against Acylcarnitine hydrolase was 112 µM.
In the case of `CCCCCCS(=O)(=O)CC(C)=O`, the IC50 against Liver carboxylesterase is 110 µM; at Acylcarnitine hydrolase, 479 µM.
Consider `CCCCCCCCC(=O)C(F)F`, for which the IC50 against Liver carboxylesterase is 24.5 µM; against Acylcarnitine hydrolase, 44.7 µM. For the same molecule, the “-Log IC50” value on Cocaine esterase stood at 5.3.
The corresponding values for `CCCCCCCCC(=O)C(F)(F)F` are 21.4 µM, 38 µM and 5.36.
For `CCCCCCCC(F)(F)C(=O)C(F)(F)F`, the IC50 was 0.115 µM against Liver carboxylesterase and 0.162 µM on Acylcarnitine hydrolase.
Consider `CCCCCCNCC(=O)C(F)(F)F`, for which the 50% inhibitory concentration (IC50) at Liver carboxylesterase was 0.017 µM; at Acylcarnitine hydrolase it was 0.0224 µM.
In the case of `CCCCCCSCC(C)=O`, the half-inhibitory concentration (IC50) against Liver carboxylesterase was 977 µM; against Acylcarnitine hydrolase it was 955 µM.
The corresponding values for `CCCCCC[Se]CC(=O)C(F)(F)F` are 0.38 µM and 0.575 µM.
`CCCCCCOCC(C)=O`: the 50% inhibitory concentration (IC50) against Liver carboxylesterase is 257 µM; at Acylcarnitine hydrolase it was 427 µM.
As to `CCCCCCCCC(=O)CF`, the figures for the IC50 against Liver carboxylesterase and against Acylcarnitine hydrolase were 851 µM and 1780 µM, respectively. Also, the “-Log IC50” value at Cocaine esterase is listed as 3.85.
As to `CCCCCC[S+]([O-])CC(=O)C(F)(F)F` (stereo not given), the IC50 against Liver carboxylesterase was 0.17 µM; against Acylcarnitine hydrolase, 0.447 µM. Moreover, at Cocaine esterase, the “-Log IC50” value stood at 6.51.
With `CCCCCC[Se](=O)(=O)CC(=O)C(F)(F)F`, the half-inhibitory concentration (IC50) on Liver carboxylesterase was 0.0105 µM; on Acylcarnitine hydrolase it was 0.0132 µM.
The corresponding values for `CCCCCC[Se](=O)CC(=O)C(F)(F)F` (stereo not given) are 0.000457 µM and 0.000501 µM.
For `CCCCCCS(=O)(=O)CC(=O)C(F)(F)F`, the IC50 against Liver carboxylesterase is 0.676 µM; on Acylcarnitine hydrolase, 0.447 µM.
The corresponding values for `CCCCCCC#CC(=O)C(F)(F)F` are 955 µM and 2040 µM.
On the same counts, the results for `CCCCCCOCC(=O)C(F)(F)F` are 0.0437 µM and 0.12 µM.
Regarding `CCCCCCSCC(=O)C(F)(F)F`, the half-maximal inhibitory concentration (IC50) was 0.00832 µM against Liver carboxylesterase and 0.0126 µM against Acylcarnitine hydrolase.
Consider `CCCCCCCCC(C)=O` [2-DECANONE], for which the concentration for half-maximal inhibition (IC50) against Liver carboxylesterase is 67600 µM.

(Values after ChEMBL document CHEMBL1135680, “Use of ab initio calculations to predict the biological potency of carboxylesterase inhibitors” (J Med Chem, 2002).)
